Compound activity (PubChem)
Only some compounds are listed: those with a hit (about 1.2% of all), similar ones and a draw of the others.
CAL PDZ FP-1: human CAL PDZ-peptide interaction inhibition. AID 504414. Q9HD26. purified CAL PDZ, TMR-peptide fluorescence polarization, 1 h. 0.02% of 330,000 active. inhibition, % at 20 µM;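 active = highest replicate inhibition of at least 40%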;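 also: plate controls were DMSO neutral control wells for no effect and unlabeled competitor peptide control wells for full effect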
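Control set: unlabelled peptide and DMSO controls / Material: purified CerCALP PDZ construct / Timing: 1 h incubation at room temperature before polarization reading / Doses: 20 µM, one dose / Detection: fluorescence polarization (mP)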
ARNT-TACC3 inh: disrupts binding between human ARNT and TACC3. 0.66% of 390,000 active. Q9Y6A5. AlphaScreen His-ARNT PAS-B/GST-TACC3 binding, luminescence; TACC3 fragment carries E629A point mutation. inhibition, % at 9.99 µM;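 active = mean inhibition of replicates at least 50% and at least half of replicates each reaching 50%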;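 also: 0% = complete ARNT plus TACC3 wells and 100% = ARNT alone without TACC3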
CAL PDZ FP-2: inhibitors of human CAL PDZ peptide binding; AID 602252; purified CAL PDZ, TMR-peptide fluorescence polarization, 1 h; Q9HD26; inhibition, % at 24.9 µM; 0.92% of 300,000 active;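 active = mean inhibition of at least 30% with at least half of replicates also reaching 30%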;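 also: 0% = DMSO neutral control and 100% = excess unlabeled competitor peptide PRC23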
AlphaScreen ctr: counter-screen for ARNT/TACC3 inhibitors: AlphaScreen artifacts. His-ARNT PASB-GST AlphaScreen artifact counter-screen, luminescence. AC50, µM (titrated, usually from 68 µM), without a hit: at the highest dose activity change, negative = signal decrease. shares compounds with ARNT-TACC3 inh. 50% of 1,200 active;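 active = every separate test run was called active for a drop in luminescence, with AC50 within twice the top valid dose, actives reach about 71 µM in these data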
The depositor's hits bear a star; nt = no result given; + = active, no number; [ ] = dose if it differs, or a comment.

SMILES	CAL PDZ FP-1	ARNT-TACC3 inh	CAL PDZ FP-2	AlphaScreen ctr
N[C@H]1CC[C@H](CCn2cc(-c3ccccn3)nn2)O[C@@H]1CO	nt	77*	nt	5.3µM*
N/C(=N\NS(=O)(=O)c1cc(C(F)(F)F)cc(C(F)(F)F)c1)c1ccccn1	-1	57*	-5	-5%
CCCNC(=O)CSc1nc(COc2ccccc2)nc2ccccc12	-2	1	-1	nt
O=C(N/N=C/c1ccccn1)c1ccccc1	1	18	nt	nt
O=C(NCC1CC1)[C@H]1[C@H](CO)[C@H]2Cn3c(ccc(-c4cccc(F)c4)c3=O)[C@H]2N1CC1CCCC1	nt	3	nt	nt
CC(=O)Nc1cccc(NC(=O)CSc2nnc3ccc(-c4ccccn4)nn23)c1	-2	23	-3	nt
CC(C)NC(=O)Nc1ccc2c(c1)C(=O)N([C@H](C)CO)C[C@@H](C)[C@H](CN(C)C(=O)Nc1ccccc1)OCCCC[C@@H](C)O2	nt	12	nt	nt
c1ccc(-c2nc3cc4ccccc4cc3[nH]2)nc1	-3	15*	-6	-36%
O=S(=O)(N[C@@H]1CC[C@H](CCn2cc(-c3ccccn3)nn2)O[C@H]1CO)c1cccc(Cl)c1	nt	69*	nt	34µM*
Cc1cc(=O)n2c3c(c4c(cc13)c(CN(C)C)cc(=O)n4C)OC2	0	34*	-3	-21%
CCOC(=O)N1CCN(S(=O)(=O)c2ccc(C(=O)Nc3nnc(CC)o3)cc2)CC1	0	-1	-1	nt
Cc1ccc(S(=O)(=O)Nc2ccc3c(c2)C(=O)N([C@@H](C)CO)C[C@H](C)[C@@H](CN(C)Cc2ccccc2)O3)cc1	nt	-9	nt	nt
CO[C@H]1CN(C)C(=O)c2cc(NS(=O)(=O)c3cn(C)cn3)ccc2OC[C@@H](C)N(C)C[C@@H]1C	nt	0	nt	nt
N#CC1=C(N)Oc2c(ccc3cccnc23)C1c1cccnc1 (stereo not given)	-1	55*	-2	41µM*
C[C@@H]1CN([C@@H](C)CO)C(=O)c2cccc(NS(=O)(=O)c3ccccc3)c2O[C@H]1CN(C)Cc1ccc(Cl)c(Cl)c1	nt	-9	nt	nt
Cc1cc(C(=O)N/N=C/c2c(CO)cnc(C)c2O)c2ccccc2n1	-3	61*	-4	20µM*
N=C1/C(=C\c2ccc(SCc3ccco3)o2)C(=O)N=C2SC=NN12	-1	2	-8	nt
O=C(N[C@H]1C=C[C@@H](CC(=O)N2CCc3ccccc3C2)O[C@H]1CO)C1CC1	nt	12	nt	nt
C[C@H]1CN([C@@H](C)CO)C(=O)c2cc(C#Cc3ccccn3)cnc2O[C@@H]1CN(C)Cc1ccccc1	nt	+	nt	-7%[42 µM]
COCC(=O)Nc1ccc2c(c1)C(=O)N(C)[C@@H]1CC[C@H](CC(=O)NCCc3ccncc3)O[C@H]1CO2	nt	-7	nt	nt
CC1=C(SCc2ccccc2)C(=O)c2ccccc2C1=O	2	24*	0	55µM*
COc1cc(CNCc2cccnc2)ccc1OCC(=O)NC(C)(C)C	-3	-4	0	nt
C#CCOCCOCCOCCNc1nc(N2CCN(C(=O)[C@H](CCCCN)n3cc([C@@H](N)CC(N)=O)nn3)CC2)nc(N2CCN(C(=O)[C@H](CCCCN)n3cc([C@@H](N)CC(N)=O)nn3)CC2)n1	-1	60*	-4	-3%
COc1cc(C(=O)N[C@H](C(=O)NC2CCCCCC2)C(C)C)cc(OC)c1OC	0	-9	17	nt
O=C(/C=C/c1ccco1)OCC(=O)c1cccc([N+](=O)[O-])c1	-3	-1	-1	nt
SMILES	CAL PDZ FP-1	ARNT-TACC3 inh	CAL PDZ FP-2	AlphaScreen ctr
CC1=NN(c2ccc(Cl)c(C(=O)O)c2)C(=O)C1	-2	30	-2	nt
COCC(=O)Nc1ccc2c(c1)C(=O)N(C)[C@@H]1CC[C@@H](CC(=O)Nc3cn(C)nc3C)O[C@@H]1CO2	nt	3	nt	nt
C[C@H]1CN([C@@H](C)CO)C(=O)c2cc(C#Cc3ccccn3)cnc2O[C@H]1CN(C)Cc1ccncc1	nt	1	nt	nt
CC1CCCCC12NC(=O)N(CC(=O)OCC(=O)NC(=O)c1ccccc1)C2=O (stereo not given)	-3	-13	-8	nt
Clc1ccc(/C=N/NC(=Nc2ccccc2)c2ccccn2)c(Cl)c1	0	38	-3	nt
Cc1ccccc1-c1nnc(SCC(=O)Nc2ccc3c(c2)OCCO3)n1N	0	-4	-4	nt
S=c1[nH]nc(-c2ccccc2)n1/N=C/c1ccc(Cl)cc1	0	8	-2	nt
O=C(NCCCn1ccnc1)C(=O)NCC1OCCN1S(=O)(=O)c1ccccc1 (stereo not given)	-3	57*	2	62µM*
NC(=O)CC(NC(=O)c1ccccc1)c1ccc(NCc2ccccn2)c([N+](=O)[O-])c1 (stereo not given)	0	65*	-2	-13%
c1ccc(Nc2nc(-c3ccccn3)cs2)cc1	0	66*	-3	49µM*
N#C[C@@H]1[C@H](c2ccc(C3=CCCC3)cc2)[C@H](CO)N1C(=O)C1CCC1	nt	0	nt	nt
C[C@H]1CN([C@@H](C)CO)C(=O)c2cc(NC(=O)C3CC3)ccc2O[C@@H]1CN(C)Cc1ccc(C(=O)O)cc1	nt	0	nt	nt
COC(=O)C(NC(=O)C(C)NC(=O)OCc1ccccc1)C(C)C (stereo not given)	0	-5	nt	nt
O=C(C[C@H]1C[C@@H]2c3cc(NC(=O)Nc4ccccc4)ccc3O[C@@H]2[C@@H](CO)O1)NCc1ccccn1	nt	-5	nt	nt
OCC1CCN(c2nc(-c3ccccn3)nnc2-c2ccccc2)CC1	nt	nt	nt	2.8µM*
CCCCCCOC(=O)c1ccc(OC(=O)c2cccnc2)cc1	0	-1	-4	nt
Cc1ccccc1CNS(=O)(=O)c1c(C(=O)N2CCCC2)c(C)n(C)c1C	-3	-4	-4	nt
Cc1ccc(C)n1Cc1ccccc1Cl	-1	21	nt	nt
C[C@@H]1CCCCO[C@H](CN(C)Cc2ccc(C(=O)O)cc2)[C@H](C)CN([C@@H](C)CO)C(=O)c2cc(NC(=O)C3CCCCC3)ccc2O1	nt	-1	nt	nt
C[C@H](CO)N1C[C@H](C)[C@H](CN(C)Cc2ccc(C(=O)O)cc2)OCc2ccccc2-c2ccccc2C1=O	nt	-23	nt	nt
C[C@H](CO)N1C[C@H](C)[C@H](CN(C)S(=O)(=O)c2cccs2)Oc2ncccc2C1=O	nt	-1	nt	nt
CC(C)NC(=O)Nc1ccc2c(c1)C(=O)N([C@H](C)CO)C[C@H](C)[C@@H](CN(C)C(=O)NC1CCCCC1)OCCCC[C@@H](C)O2	nt	0	nt	nt
CNC(=O)C[C@H]1CC[C@H]2[C@@H](COC[C@@H](O)CN2S(=O)(=O)c2ccc(Oc3ccccc3)cc2)O1	nt	-19	nt	nt
O=C(c1cc(-c2ccccc2)on1)N1CCC(N2CCOCC2)CC1	nt	nt	nt	0%[38 µM]
O=C(N[C@@H]1CC[C@@H](CCn2cc(-c3ccccn3)nn2)O[C@H]1CO)c1ccccc1	nt	74*	nt	41µM*
Cc1ccc(C)c(NC(=S)N(CCN(C)C)C(C)c2ccccn2)c1 (stereo not given)	-1	39	-3	nt
CC(C)NC(=O)Nc1ccc2c(c1)C(=O)N([C@H](C)CO)C[C@H](C)[C@@H](CN(C)Cc1ccc(C(=O)O)cc1)O2	nt	-4	nt	nt
COc1ccc(S(=O)(=O)Nc2ccc3c(c2)C(=O)N([C@H](C)CO)C[C@@H](C)[C@H](CN(C)S(C)(=O)=O)OCCCC[C@@H](C)O3)cc1	nt	-3	nt	nt
